Reference: ChEMBL document CHEMBL4038305, “Benzoxaborole Antimalarial Agents. Part 5. Lead Optimization of Novel Amide Pyrazinyloxy Benzoxaboroles and Identification of a Preclinical Candidate” (J Med Chem, 2017)
pIC50: −log10 of the molar value.

Columns and labels:
[1] = system: Plasmodium berghei; experiment: Antimalarial activity against Plasmodium berghei infected in Swiss Webster mouse assessed as mouse survival rate at 3 mg/kg administered once daily via oral gavage for 4 consecutive days beginning 1 hr after infection measured on day 4 post infection relative to control; type: functional
In short: (§1)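 P. berghei-infected erythrocytes taken from a previously infected mouse were injected intraperitoneally. Oral dosing, once daily for 4 consecutive days, began 1 h after infection, in polyethylene glycol 300/propylene glycol/water (55/25/20 by weight). Chloroquine at 30 mg/kg was the positive control, with a vehicle-only group. Percent survival was recorded daily from day 4 to day 20.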

[2] = system: Plasmodium falciparum; experiment: Antimalarial activity against chloroquine-sensitive Plasmodium falciparum 3D7 infected in human erythrocytes assessed as reduction in [3H]-hypoxanthine incorporation preincubated for 24 hrs followed by [3H]-hypoxanthine addition measured after 24 hrs by scintillation counting method; type: functional, cell-based
In short: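 P. falciparum 3D7 cultures were exposed to the compound for 48 h, with atovaquone as the reference control. IC50 was taken from three replicates.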

[3] = system: Plasmodium berghei; experiment: Antimalarial activity against Plasmodium berghei infected in Swiss Webster mouse assessed as mouse survival rate at 11 mg/kg administered once daily via oral gavage for 4 consecutive days beginning 1 hr after infection measured on day 6 post infection relative to control; type: functional; in short: as §1
[4] = system: Plasmodium berghei; experiment: Antimalarial activity against Plasmodium berghei infected in Swiss Webster mouse assessed as mouse survival rate at 100 mg/kg administered once daily via oral gavage for 4 consecutive days beginning 1 hr after infection measured on day 5 post infection relative to control; type: functional
In short: (§2)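 Mice given an intraperitoneal injection of P. berghei-infected erythrocytes taken from a previously infected animal. Oral dosing once daily for 4 consecutive days, starting 1 h after infection. Vehicle: polyethylene glycol 300/propylene glycol/water (weight ratio 55/25/20). Percent survival recorded daily from day 4 to day 20. Chloroquine 30 mg/kg and vehicle-only groups served as controls.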

[5] = system: Plasmodium berghei; experiment: Antimalarial activity against Plasmodium berghei infected in Swiss Webster mouse assessed as mouse survival rate administered once daily via oral gavage for 4 consecutive days beginning 1 hr after infection measured on day 4 post infection; type: functional; in short: as §2
[6] = system: Plasmodium berghei; experiment: Antimalarial activity against Plasmodium berghei infected in Swiss Webster mouse assessed as mouse survival rate at 1 mg/kg administered once daily via oral gavage for 4 consecutive days beginning 1 hr after infection measured on day 7 post infection relative to control; type: functional; in short: as §2
[7] = system: Plasmodium berghei; experiment: Antimalarial activity against Plasmodium berghei infected in Swiss Webster mouse assessed as mouse survival rate at 100 mg/kg administered once daily via oral gavage for 4 consecutive days beginning 1 hr after infection measured on day 7 post infection relative to control; type: functional; in short: as §2
[8] = system: Plasmodium berghei; experiment: Antimalarial activity against Plasmodium berghei infected in Swiss Webster mouse assessed as mouse survival rate at 100 mg/kg administered once daily via oral gavage for 4 consecutive days beginning 1 hr after infection measured on day 4 post infection relative to control; type: functional; in short: as §2
[9] = system: Plasmodium berghei; experiment: Antimalarial activity against Plasmodium berghei infected in Swiss Webster mouse assessed as mouse survival rate at 100 mg/kg administered once daily via oral gavage for 4 consecutive days beginning 1 hr after infection measured on day 14 post infection relative to control; type: functional; in short: as §2
[10] = system: Plasmodium berghei; experiment: Antimalarial activity against Plasmodium berghei infected in Swiss Webster mouse assessed as mouse survival rate at 100 mg/kg administered once daily via oral gavage for 4 consecutive days beginning 1 hr after infection measured on day 13 post infection relative to control; type: functional; in short: as §2
[11] = system: Plasmodium berghei; experiment: Antimalarial activity against Plasmodium berghei infected in Swiss Webster mouse assessed as mouse survival rate at 33 mg/kg administered once daily via oral gavage for 4 consecutive days beginning 1 hr after infection measured on day 7 post infection relative to control; type: functional; in short: as §1
[12] = system: Plasmodium berghei; experiment: Antimalarial activity against Plasmodium berghei infected in Swiss Webster mouse assessed as mouse survival rate at 33 mg/kg administered once daily via oral gavage for 4 consecutive days beginning 1 hr after infection measured on day 5 post infection relative to control; type: functional; in short: as §1
[13] = system: Plasmodium falciparum; experiment: Antimalarial activity against chloroquine-resistant Plasmodium falciparum W2 infected in human erythrocytes after 48 hrs by YOYO-1 dye based flow cytometric analysis; type: functional, cell-based; details: W2, 48 h
In short: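 P. falciparum W2 cultures were exposed to the compound for 48 h, with artemisinin and chloroquine as reference controls. IC50 was taken from two independent replicates.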

[14] = system: Plasmodium berghei; experiment: Antimalarial activity against Plasmodium berghei infected in Swiss Webster mouse assessed as mouse survival rate at 11 mg/kg administered once daily via oral gavage for 4 consecutive days beginning 1 hr after infection measured on day 5 post infection relative to control; type: functional; in short: as §1
[15] = system: Plasmodium berghei; experiment: Antimalarial activity against Plasmodium berghei infected in Swiss Webster mouse assessed as mouse survival rate at 1 mg/kg administered once daily via oral gavage for 4 consecutive days beginning 1 hr after infection measured on day 4 post infection relative to control; type: functional; in short: as §2
[16] = system: Plasmodium berghei; experiment: Antimalarial activity against Plasmodium berghei infected in Swiss Webster mouse assessed as mouse survival rate at 33 mg/kg administered once daily via oral gavage for 4 consecutive days beginning 1 hr after infection measured on day 6 post infection relative to control; type: functional; in short: as §1
[17] = system: Plasmodium berghei; experiment: Antimalarial activity against Plasmodium berghei infected in Swiss Webster mouse assessed as mouse survival rate at 3 mg/kg administered once daily via oral gavage for 4 consecutive days beginning 1 hr after infection measured on day 5 post infection relative to control; type: functional; in short: as §1
[18] = system: Plasmodium berghei; experiment: Antimalarial activity against Plasmodium berghei infected in Swiss Webster mouse assessed as mouse survival rate at 100 mg/kg administered once daily via oral gavage for 4 consecutive days beginning 1 hr after infection measured on day 6 post infection relative to control; type: functional; in short: as §2
[19] = system: Plasmodium berghei; experiment: Antimalarial activity against Plasmodium berghei infected in Swiss Webster mouse assessed as mouse survival rate at 3 mg/kg administered once daily via oral gavage for 4 consecutive days beginning 1 hr after infection measured on day 6 post infection relative to control; type: functional; in short: as §1
[20] = system: Plasmodium berghei; experiment: Antimalarial activity against Plasmodium berghei infected in Swiss Webster mouse assessed as mouse survival rate at 33 mg/kg administered once daily via oral gavage for 4 consecutive days beginning 1 hr after infection measured on day 4 post infection relative to control; type: functional; in short: as §1
[21] = system: Plasmodium berghei; experiment: Antimalarial activity against Plasmodium berghei infected in Swiss Webster mouse assessed as mouse survival rate at 11 mg/kg administered once daily via oral gavage for 4 consecutive days beginning 1 hr after infection measured on day 7 post infection relative to control; type: functional; in short: as §1
[22] = system: Plasmodium berghei; experiment: Antimalarial activity against Plasmodium berghei infected in Swiss Webster mouse assessed as mouse survival rate at 11 mg/kg administered once daily via oral gavage for 4 consecutive days beginning 1 hr after infection measured on day 4 post infection relative to control; type: functional; in short: as §1
[23] = system: Plasmodium berghei; experiment: Antimalarial activity against Plasmodium berghei infected in Swiss Webster mouse assessed as mouse survival rate at 33 mg/kg administered once daily via oral gavage for 4 consecutive days beginning 1 hr after infection measured on day 9 post infection relative to control; type: functional; in short: as §1
[24] = system: Plasmodium berghei; experiment: Antimalarial activity against Plasmodium berghei infected in Swiss Webster mouse assessed as mouse survival rate at 3 mg/kg administered once daily via oral gavage for 4 consecutive days beginning 1 hr after infection measured on day 7 post infection relative to control; type: functional; in short: as §1
[25] = system: Plasmodium berghei; experiment: Antimalarial activity against Plasmodium berghei infected in Swiss Webster mouse assessed as mouse survival rate at 100 mg/kg administered once daily via oral gavage for 4 consecutive days beginning 1 hr after infection measured on day 10 post infection relative to control; type: functional; in short: as §2
[26] = system: Plasmodium berghei; experiment: Antimalarial activity against Plasmodium berghei infected in Swiss Webster mouse assessed as mouse survival rate at 100 mg/kg administered once daily via oral gavage for 4 consecutive days beginning 1 hr after infection measured on day 11 post infection relative to control; type: functional; in short: as §2
[27] = system: Plasmodium berghei; experiment: Antimalarial activity against Plasmodium berghei infected in Swiss Webster mouse assessed as mouse survival rate at 33 mg/kg administered once daily via oral gavage for 4 consecutive days beginning 1 hr after infection measured on day 8 post infection relative to control; type: functional; in short: as §1
[28] = system: Plasmodium berghei; experiment: Antimalarial activity against Plasmodium berghei infected in Swiss Webster mouse assessed as mouse survival rate at 1 mg/kg administered once daily via oral gavage for 4 consecutive days beginning 1 hr after infection measured on day 5 post infection relative to control; type: functional; in short: as §2
[29] = system: Plasmodium berghei; experiment: Antimalarial activity against Plasmodium berghei infected in Swiss Webster mouse assessed as mouse survival rate at 100 mg/kg administered once daily via oral gavage for 4 consecutive days beginning 1 hr after infection measured on day 12 post infection relative to control; type: functional; in short: as §2
[30] = system: Plasmodium berghei; experiment: Antimalarial activity against Plasmodium berghei infected in Swiss Webster mouse assessed as mouse survival rate at 100 mg/kg administered once daily via oral gavage for 4 consecutive days beginning 1 hr after infection measured on day 8 post infection relative to control; type: functional; in short: as §2
[31] = system: Plasmodium berghei; experiment: Antimalarial activity against Plasmodium berghei infected in Swiss Webster mouse assessed as mouse survival rate at 1 mg/kg administered once daily via oral gavage for 4 consecutive days beginning 1 hr after infection measured on day 6 post infection relative to control; type: functional; in short: as §2
[32] = system: Plasmodium berghei; experiment: Antimalarial activity against Plasmodium berghei infected in Swiss Webster mouse assessed as mouse survival rate at 100 mg/kg administered once daily via oral gavage for 4 consecutive days beginning 1 hr after infection measured on day 9 post infection relative to control; type: functional; in short: as §2
[33] = system: Plasmodium falciparum; experiment: Antimalarial activity against Plasmodium falciparum TM90C2B infected in human erythrocytes assessed as reduction in [3H]-hypoxanthine incorporation preincubated for 24 hrs followed by [3H]-hypoxanthine addition measured after 24 hrs by scintillation counting method; type: functional, cell-based
[34] = system: Plasmodium falciparum; experiment: Antimalarial activity against Plasmodium falciparum NF54 infected in human erythrocytes assessed as reduction in [3H]-hypoxanthine incorporation preincubated for 24 hrs followed by [3H]-hypoxanthine addition measured after 24 hrs by scintillation counting method; type: functional, cell-based
[35] = system: Plasmodium falciparum; experiment: Antimalarial activity against Plasmodium falciparum Dd2 infected in human erythrocytes assessed as reduction in [3H]-hypoxanthine incorporation preincubated for 24 hrs followed by [3H]-hypoxanthine addition measured after 24 hrs by scintillation counting method; type: functional, cell-based
[36] = system: Plasmodium falciparum; experiment: Antimalarial activity against intraerythrocytic stage of Plasmodium falciparum assessed as time required for maximal killing effect at 10 times IC50 preincubated for 24 hrs followed by [3H]-hypoxanthine addition measured after 24 hrs by scintillation counting method; type: functional
In short: (§3)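 In vitro P. falciparum parasite reduction ratio assay run at 10×, 30× and 100× IC50. Derived parameters: lag phase (time to maximal killing), PRR (parasites killed per life cycle) and PCT99.9% (time to clear 99.9% of the initial parasite population).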

[37] = system: Plasmodium falciparum; experiment: Antimalarial activity against Plasmodium falciparum K1 infected in human erythrocytes assessed as reduction in [3H]-hypoxanthine incorporation preincubated for 24 hrs followed by [3H]-hypoxanthine addition measured after 24 hrs by scintillation counting method; type: functional, cell-based
[38] = system: Plasmodium falciparum; experiment: Antimalarial activity against intraerythrocytic stage of Plasmodium falciparum assessed as parasite reduction ratio at 10 times IC50 preincubated for 24 hrs followed by [3H]-hypoxanthine addition measured after 24 hrs by scintillation counting method; type: functional; in short: as §3
[39] = system: Plasmodium falciparum; experiment: Antimalarial activity against intraerythrocytic stage of Plasmodium falciparum assessed as time required to clear 99.9% of initial parasite population at 10 times IC50 preincubated for 24 hrs followed by [3H]-hypoxanthine addition measured after 24 hrs by scintillation counting method; type: functional; in short: as §3

Cc1c(Oc2cnc(C(=O)N[C@@H](CO)C(C)C)cn2)ccc2c1B(O)OC2
survival at 3 mg/kg [1]: 100% | pIC50 [2]: 6.33 | survival at 11 mg/kg [3]: 100% | survival at 100 mg/kg [4]: 100% | ED90 [5]: 26.7 mg/kg | survival at 1 mg/kg [6]: 0% | survival at 100 mg/kg [7]: 100% | survival at 100 mg/kg [8]: 100% | survival at 100 mg/kg [9]: 40% | survival at 100 mg/kg [10]: 40% | survival at 33 mg/kg [11]: 80% | survival at 33 mg/kg [12]: 100% | pIC50 [13]: 6.83 | survival at 11 mg/kg [14]: 100% | survival at 1 mg/kg [15]: 100% | survival at 33 mg/kg [16]: 100% | survival at 3 mg/kg [17]: 100% | survival at 100 mg/kg [18]: 100% | survival at 3 mg/kg [19]: 100% | survival at 33 mg/kg [20]: 100% | survival at 11 mg/kg [21]: 0% | survival at 11 mg/kg [22]: 100% | survival at 33 mg/kg [23]: 0% | survival at 3 mg/kg [24]: 0% | survival at 100 mg/kg [25]: 40% | survival at 100 mg/kg [26]: 40% | survival at 33 mg/kg [27]: 80% | survival at 1 mg/kg [28]: 100% | survival at 100 mg/kg [29]: 40% | survival at 100 mg/kg [30]: 100% | survival at 1 mg/kg [31]: 100% | survival at 100 mg/kg [32]: 100%

O=C1C(O)=C([C@H]2CC[C@H](c3ccc(Cl)cc3)CC2)C(=O)c2ccccc21 [ATOVAQUONE]
pIC50 [33]: < 7.46 | pIC50 [34]: 9.00 | pIC50 [35]: 8.70 | Time [36]: 48 h | pIC50 [37]: 9.15 | log(ratio) [38]: 2.9 | T99.9% [39]: 81 h
